# PLC-gamma1 inh: inhibitors of human phospholipase C gamma1 | inhibition, % at 12.2 µM | 0.84% of 370,000 active | purified PLC-gamma1, fluorogenic substrate, fluorescence; in the data active = inhibition above about 9.5%
# NRP1-CendR mod: alters CendR peptide binding to human NRP-1 | 0.85% of 360,000 active | O14786 | FAM-RPARPAR peptide binding to NRP-1, fluorescence polarization | inhibition, % at 25 µM;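 active = inhibition or corrected inhibition above about 18%, plus a signal ratio from 0.5 to 1.5, limit read from the data, passing the limit was not always enough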
# proKLK7 act: activators of human kallikrein-7 zymogen | P49862 | purified proKLK7, EDANS-DABCYL substrate fluorescence; 100% is mature enzyme control, 0% vehicle | activation, % at 7 µM | 0.9% of 370,000 active;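 active = activation above the mean of all tested compounds plus 3 SD, computed per campaign excluding outliers beyond control limits, cut at about 13% in these data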
# PLC-beta3 inh: blocks human PLC-beta3 enzyme activity | Q01970 | Purified PLC-beta3, fluorogenic substrate, fluorescence | inhibition, % at 12.2 µM | 0.18% of 370,000 active | AID 720704; in the data active = inhibition above about 11%
# Tn7 DDE FP: DD(E)-Tn7 binding inhibition, primary FP screen; inhibition, % at 8.3 µM; AID 720508; P02675; FP displacement of FITC-Tn7 peptide from fibrin DD(E); 0% = median of compound wells per plate; 0.13% of 370,000 active;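 active = inhibition above the mean of compounds falling within the control limits plus 3 SD of them, cut at about 14% in these data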
#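 system = human fibrin DD(E) protein | quantity = DD(E) 2 µM final | medium = Tris/NaCl/CaCl2 buffer, pH 7.8 | also added = labelled Tn7 tracer, 0.1 µM | compound dosing = single point at 8.3 µM | timing = compound with protein 10 min, then 3 h after probe, room temperature | signal = FP measurement | benchmarks = Aha-Tn7 high control | repeats = one replicate per compound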
# DDE Tn6 FP inh: inhibitors of Tn6 peptide binding to human fibrin DD(E) | P02675 | Fibrin DD(E) TRITC-Tn6 fluorescence polarization displacement | inhibition, % at 8.3 µM | 0.21% of 370,000 active;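 active = inhibition above a per-campaign cutoff: mean of compounds within control limits plus 3 SD, cut at about 15% in these data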
# A number is an active result; n = inactive; x = not tested or not shown; ! = not active in a repeat. This is a sample that favours compounds with a hit; in the whole collection about 3% have one here.
SMILES,PLC-gamma1 inh,NRP1-CendR mod,proKLK7 act,PLC-beta3 inh,Tn7 DDE FP,DDE Tn6 FP inh
C[C@H]1[C@@H](OC(=O)NCCc2ccccc2)CC[C@@]23CCCN2C(=O)CCC[C@@H]13,n,x,x,n,n,n
CC(C)OC(=O)CSc1nnc(-c2ccccn2)n1-c1ccccc1,n,21,n,n,n,n
CCn1cnc2scc(-c3ccc(OC)cc3)c2c1=O,n,n,n,n,n,n
C/C=C/c1ccc(OCCn2nnc3ccccc32)c(OC)c1,n,n,n,n,n,n
O=C(COc1ccc(Cl)cc1)NCc1nnc(SCC(=O)NCCc2ccccc2)o1,n,20,n,n,n,n
O=C(NCCNC(=O)C(F)(F)F)c1ccncc1,n,n,n,n,n,n
O=C(NCCc1ccccc1)OCc1cn(Cc2cc(F)ccc2F)nn1,n,x,n,n,n,n
O=C(CSCc1ccccc1)Nc1ccc(S(=O)(=O)N2CCOCC2)cc1,n,27,n,n,n,n
CCN(CC)S(=O)(=O)c1cccc2nsnc12,n,27,n,n,n,n
Cc1ccc(C(=O)CSc2cc(C)nc(SCC(=O)c3ccccc3)n2)cc1,n,n,n,n,n,n
CN1CCN(c2ccccc2NC(=O)c2cc3c(s2)-c2ccccc2OC3)CC1,n,n,n,n,n,n
COc1ccc(F)cc1-c1cc(C(=O)N2CCc3ccccc3C2)[nH]n1,11,n,n,11,n,n
Cc1ccc2oc(=O)n(CCOc3ccccc3C)c2c1,n,38,n,n,n,n
Cc1ccnc(SCc2cn3c(C)cccc3n2)n1,n,20,n,n,n,n
CSc1cccc(CN2CCC(CO)(Cc3cccc(C(F)(F)F)c3)CC2)c1,n,29.8,n,n,n,n
CCOC(=O)c1csc(NC(=O)C2CCCN(S(=O)(=O)c3cc(OC)ccc3OC)C2)n1 (stereo unspecified),n,x,n,n,n,n
CCN1C[C@@H]2[C@@H]3C(=O)N(Cc4ccccc4)C(=O)[C@@H]3[C@](CC)(C1=O)N2C(=O)c1ccc(C(F)(F)F)cc1,n,30,n,n,n,n
C=C1C[C@@]23CCC4[C@@](C)(CCC[C@@]4(C)C(=O)OC)C2CC[C@]1(OC(C)=O)C3 (stereo partly specified),n,30,n,n,n,n
COc1ccccc1Cn1c(=S)[nH]c2cc(C(=O)N3CCCC3)ccc2c1=O,n,31,n,n,n,n
CC1(C)c2ccccc2C(=O)c2ccccc21,n,33.9,n,n,n,n
COc1ccc(C(=O)Oc2ccc(C(=S)N3CCOCC3)cc2)cc1,13,n,n,n,n,n
CC1CCCC(N2C(=O)NC(NC(=O)c3ccco3)(C(F)(F)F)C2=O)C1C (stereo unspecified),n,28,n,n,n,n
Clc1ccc([C@H]2OC[C@@]3(CNC4CCCCC4)CS[C@H](c4ccc(Cl)cc4)N23)cc1,n,x,n,n,n,n
O=C(CSc1nnnn1-c1ccccc1)c1ccco1,n,n,n,n,n,n
Cc1nn(-c2ccccc2)c(C)c1C=NNC(=O)CSc1nc2ccccc2n1C,n,x,n,n,n,n
SMILES,PLC-gamma1 inh,NRP1-CendR mod,proKLK7 act,PLC-beta3 inh,Tn7 DDE FP,DDE Tn6 FP inh
COC(=O)CC1C(=O)NCCN1C(=S)Nc1ccc(F)cc1 (stereo unspecified),n,36,n,n,n,n
CCCS(=O)(=O)N1CCC(Cc2ccc(OC)cc2)(C(=O)OCC)CC1,n,39,n,n,n,n
CN(CCC#N)C(=O)COC(=O)C1c2ccccc2Oc2ccccc21,n,n,n,n,n,n
CCC1Nc2ncnc(N3CCCCC3)c2N(Cc2ccc(C)cc2)C1=O (stereo unspecified),n,29!,n,n,n,n
O=C(O)CCNc1ccc2c(c1)OCCO2,n,46,n,n,n,n
C=CC[C@@H](CC(=O)N(CCO)Cc1ccccc1)C(=O)NC[C@@H](OC(=O)[C@@H](CC=C)Cc1ccc(F)cc1)c1ccccc1,10,n,n,n,n,n
COC(=O)Oc1ccc(/C=N/NC(=O)CN(c2ccccc2Br)S(C)(=O)=O)cc1OC,n,23,n,n,n,n
COc1ccc(S(=O)(=O)NC(C)C(=O)Nc2ccc3c(c2)OCO3)cc1OC (stereo unspecified),n,17,n,n,n,n
O=C(c1cccs1)N1CC=C(c2ccccc2)CC1,n,17,n,n,n,n
N#CCC[C@H]1CC[C@]2(CCCN(S(=O)(=O)c3ccccc3)C2)O1,n,x,n,n,n,n
CCOC(=O)c1ccc2[nH]c(C)c(C)c2c1,n,46,n,n,n,n
Cn1c(=O)c2[nH]c(NCCCN3CCOCC3)nc2n(C)c1=O,n,22,n,n,n,n
CCc1ccc(C(=O)N2CCN(c3ccc(NC(=O)c4ccco4)cc3)CC2)cc1,n,n,n,n,n,n
COc1ccc(C(=O)C(CN2CCOCC2)c2ccccc2)cc1 (stereo unspecified),n,n,n,n,n,n
CCc1nnc(NC(=O)CCC(=O)N2CCN(Cc3ccc(C)cc3C)CC2)s1,14,n,n,n,n,n
C[C@@H]1CN([C@H](C)CO)C(=O)CCCn2nncc2CO[C@H]1CN(C)S(=O)(=O)c1cn(C)cn1,n,27,n,n,n,n
COc1ccc(-c2nn(-c3ccccc3)cc2C2CC(c3cccs3)=NN2C(=O)CCC(=O)O)cc1 (stereo unspecified),n,n,n,n,n,n
C[C@]12c3[nH]c4cc(-c5ccco5)ccc4c3CCN1C(=O)[C@@H](CC(=O)NCCCn1ccnc1)C[C@@H]2C(=O)N1CCOCC1,x,n,x,x,x,x
O=C(OC12CCCN(C1)/C(=C/c1cccc(Cl)c1)C2)c1ccc(Cl)cc1 (stereo unspecified),n,x,n,n,n,n
CC(=O)N/N=C/c1cc(C(C)(C)C)cc(/C=N/NC(C)=O)c1O,n,35,n,n,n,n
COc1ccc(-c2csc(Nc3cccnc3)n2)cc1,n,25,n,n,n,n
CCCn1c(SCC(=O)Nc2nnc(-c3ccccc3)s2)nnc1-c1ccccn1,n,27,n,n,n,n
O=C(NCCc1ccccc1F)C1CC(=O)N(c2ccccc2)C1 (stereo unspecified),n,n,n,n,n,n
CCOC(=O)C1CCN(C(=O)C2CCN(C(=O)c3ccc([N+](=O)[O-])cc3)CC2)CC1,x,24,x,x,x,x
Cn1[nH]c(=O)c2ccccc2c1=O,n,n,n,n,n,n
COc1ccc(/C=N/NC(=O)c2cccnc2)cc1CSc1nc2ccccc2s1,n,n,n,n,n,n
CC(C)c1cc(C(=O)N(C2CCCCC2)C2CCCCC2)no1,n,x,n,n,n,n
C[C@@H]1CCN(C2CC2)S(=O)(=O)c2ccc(N3CC[C@@H](N(C)C)C3)cc2O1,n,x,n,n,n,n
CCC(C(=O)NC1CCN(C)CC1)c1ccccc1 (stereo unspecified),n,53,n,n,n,n

# Compound activity from PubChem.
